Experimental data taken from ChEMBL document CHEMBL3627695, “1-Benzyl-2-methyl-3-indolylmethylene barbituric acid derivatives: Anti-cancer agents that target nucleophosmin 1 (NPM1)” (Bioorg Med Chem, 2015).
Activity calls are given as the source filed them. The rule behind the calls is not given here.

Columns and labels:
[1] = (§1) Anticancer activity against human OCI-AML3 cells expressing mutant NPM1 assessed as apoptosis for 48 hrs by annexin-V and TO-PRO3 staining based flow cytometry; type: functional, cell-based; settings: OCI-AML-3, 48 h
Summary of the method: (§2)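 OCI-AML3 cells (NPM1c+) in logarithmic growth, passaged 2–3 times weekly. Cells were exposed to the indicated compound concentrations for 48 hr, then stained with annexin V and TO-PRO 3. Percent apoptotic cells was read by flow cytometry. AP50 is the concentration at which 50% of cells undergo apoptosis.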

[2] = test system: CCRF-CEM; test: Anticancer activity against human CCRF-CEM cells after 48 hrs by sulforhodamine B assay; type: functional
Summary of the method: (§3)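 NCI-60 human tumour cell line panel. Compounds dissolved in DMSO/H2O and tested at five 10-fold dilutions (10⁻⁴ M to 10⁻⁸ M) for 48 hr. GI50 is the molar concentration giving 50% reduction in net cell growth relative to cell numbers on day 0.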

[3] = test system: HL-60(TB); test: Anticancer activity against human HL-60(TB) cells after 48 hrs by sulforhodamine B assay; type: functional; settings: HL-60, 48 h; summary of the method: as §3
[4] = test system: K562; test: Anticancer activity against human K562 cells after 48 hrs by sulforhodamine B assay; type: functional; settings: K562, 48 h; summary of the method: as §3
[5] = Anticancer activity against human MOLT4 cells after 48 hrs by sulforhodamine B assay; type: functional; settings: MOLT-4, 48 h; summary of the method: as §3
[6] = Anticancer activity against human RPMI8226 cells after 48 hrs by sulforhodamine B assay; type: functional; settings: RPMI-8226, 48 h; summary of the method: as §3
[7] = test system: SR; test: Anticancer activity against human SR cells after 48 hrs by sulforhodamine B assay; type: functional
Summary of the method: (§4)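 NCI-60 panel protocol. Compounds were dissolved in DMSO/H2O and tested at five 10-fold concentrations (10⁻⁴ to 10⁻⁸ M) with 48 hr incubation. GI50 is the molar concentration giving a 50% reduction in net cell growth relative to cell numbers on day 0.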

[8] = test system: A549; test: Anticancer activity against human A549/ATCC cells after 48 hrs by sulforhodamine B assay; type: functional; settings: A549, 48 h; summary of the method: as §3
[9] = test system: HOP-62; test: Anticancer activity against human HOP62 cells after 48 hrs by sulforhodamine B assay; type: functional; settings: HOP-62, 48 h; summary of the method: as §3
[10] = Anticancer activity against human HOP92 cells after 48 hrs by sulforhodamine B assay; type: functional; settings: HOP-92, 48 h; summary of the method: as §3
[11] = test system: NCI-H226; test: Anticancer activity against human NCI-H226 cells after 48 hrs by sulforhodamine B assay; type: functional; settings: NCI-H226, 48 h; summary of the method: as §3
[12] = test system: NCI-H322M; test: Anticancer activity against human NCI-H322M cells after 48 hrs by sulforhodamine B assay; type: functional; summary of the method: as §3
[13] = test system: NCI-H460; test: Anticancer activity against human NCI-H460 cells after 48 hrs by sulforhodamine B assay; type: functional; settings: NCI-H460, 48 h; summary of the method: as §3
[14] = test system: NCI-H522; test: Anticancer activity against human NCI-H522 cells after 48 hrs by sulforhodamine B assay; type: functional; settings: NCI-H522, 48 h; summary of the method: as §3
[15] = Anticancer activity against human COLO205 cells after 48 hrs by sulforhodamine B assay; type: functional; settings: COLO 205, 48 h; summary of the method: as §3
[16] = Anticancer activity against human HCC2998 cells after 48 hrs by sulforhodamine B assay; type: functional; settings: HCC 2998, 48 h; summary of the method: as §3
[17] = test system: HCT-116; test: Anticancer activity against human HCT116 cells after 48 hrs by sulforhodamine B assay; type: functional; settings: HCT-116, 48 h; summary of the method: as §3
[18] = test system: HCT-15; test: Anticancer activity against human HCT15 cells after 48 hrs by sulforhodamine B assay; type: functional; settings: HCT-15, 48 h; summary of the method: as §3
[19] = test system: HT-29; test: Anticancer activity against human HT-29 cells after 48 hrs by sulforhodamine B assay; type: functional; settings: HT-29, 48 h; summary of the method: as §3
[20] = test system: KM12; test: Anticancer activity against human KM12 cells after 48 hrs by sulforhodamine B assay; type: functional; settings: KM12, 48 h; summary of the method: as §3
[21] = test system: SW-620; test: Anticancer activity against human SW620 cells after 48 hrs by sulforhodamine B assay; type: functional; settings: SW-620, 48 h; summary of the method: as §4
[22] = test system: SF-268; test: Anticancer activity against human SF268 cells after 48 hrs by sulforhodamine B assay; type: functional; settings: SF-268, 48 h; summary of the method: as §3
[23] = Anticancer activity against human SF295 cells after 48 hrs by sulforhodamine B assay; type: functional; settings: SF-295, 48 h; summary of the method: as §3
[24] = Anticancer activity against human SF539 cells after 48 hrs by sulforhodamine B assay; type: functional; settings: SF-539, 48 h; summary of the method: as §3
[25] = test system: SNB-19; test: Anticancer activity against human SNB19 cells after 48 hrs by sulforhodamine B assay; type: functional; settings: SNB-19, 48 h; summary of the method: as §3
[26] = test system: SNB-75; test: Anticancer activity against human SNB75 cells after 48 hrs by sulforhodamine B assay; type: functional; settings: SNB-75, 48 h; summary of the method: as §3
[27] = test system: U-251; test: Anticancer activity against human U251 cells after 48 hrs by sulforhodamine B assay; type: functional; settings: U-251, 48 h; summary of the method: as §4
[28] = Anticancer activity against human LOXIMVI cells after 48 hrs by sulforhodamine B assay; type: functional; settings: LOX IMVI; summary of the method: as §3
[29] = test system: Malme-3M; test: Anticancer activity against human MALME-3M cells after 48 hrs by sulforhodamine B assay; type: functional; summary of the method: as §3
[30] = test system: M14; test: Anticancer activity against human M14 cells after 48 hrs by sulforhodamine B assay; type: functional; settings: M14, 48 h; summary of the method: as §3
[31] = test system: MDA-MB-435; test: Anticancer activity against human MDA-MB-435 cells after 48 hrs by sulforhodamine B assay; type: functional; settings: MDA-MB-435, 48 h; summary of the method: as §3
[32] = test system: SK-MEL-2; test: Anticancer activity against human SK-MEL-2 cells after 48 hrs by sulforhodamine B assay; type: functional; settings: SK-MEL-2, 48 h; summary of the method: as §3
[33] = test system: SK-MEL-28; test: Anticancer activity against human SK-MEL-28 cells after 48 hrs by sulforhodamine B assay; type: functional; settings: SK-MEL-28, 48 h; summary of the method: as §3
[34] = test system: SK-MEL-5; test: Anticancer activity against human SK-MEL-5 cells after 48 hrs by sulforhodamine B assay; type: functional; settings: SK-MEL-5, 48 h; summary of the method: as §3
[35] = test system: UACC-257; test: Anticancer activity against human UACC257 cells after 48 hrs by sulforhodamine B assay; type: functional; settings: UACC-257, 48 h; summary of the method: as §4
[36] = test system: IGROV-1; test: Anticancer activity against human IGROV1 cells after 48 hrs by sulforhodamine B assay; type: functional; settings: IGROV-1, 48 h; summary of the method: as §3
[37] = test system: OVCAR-3; test: Anticancer activity against human OVCAR3 cells after 48 hrs by sulforhodamine B assay; type: functional; settings: OVCAR-3, 48 h; summary of the method: as §3
[38] = test system: OVCAR-4; test: Anticancer activity against human OVCAR4 cells after 48 hrs by sulforhodamine B assay; type: functional; settings: OVCAR-4, 48 h; summary of the method: as §3
[39] = test system: OVCAR-5; test: Anticancer activity against human OVCAR5 cells after 48 hrs by sulforhodamine B assay; type: functional; settings: OVCAR-5, 48 h; summary of the method: as §3
[40] = test system: OVCAR-8; test: Anticancer activity against human OVCAR8 cells after 48 hrs by sulforhodamine B assay; type: functional; settings: OVCAR-8, 48 h; summary of the method: as §3
[41] = Anticancer activity against human NCI-ADR-RES cells after 48 hrs by sulforhodamine B assay; type: functional; summary of the method: as §3
[42] = test system: SK-OV-3; test: Anticancer activity against human SKOV3 cells after 48 hrs by sulforhodamine B assay; type: functional; settings: SK-OV-3, 48 h; summary of the method: as §3
[43] = test system: 786-0; test: Anticancer activity against human 786-0 cells after 48 hrs by sulforhodamine B assay; type: functional; settings: 786-0, 48 h; summary of the method: as §3
[44] = test system: A498; test: Anticancer activity against human A498 cells after 48 hrs by sulforhodamine B assay; type: functional; settings: A498, 48 h; summary of the method: as §3
[45] = test system: ACHN; test: Anticancer activity against human ACHN cells after 48 hrs by sulforhodamine B assay; type: functional; summary of the method: as §3
[46] = test system: CAKI-1; test: Anticancer activity against human Caki1 cells after 48 hrs by sulforhodamine B assay; type: functional; settings: CAKI-1, 48 h; summary of the method: as §3
[47] = Anticancer activity against human RXF393 cells after 48 hrs by sulforhodamine B assay; type: functional; settings: RXF 393, 48 h; summary of the method: as §3
[48] = test system: SN12C; test: Anticancer activity against human SN12C cells after 48 hrs by sulforhodamine B assay; type: functional; summary of the method: as §3
[49] = test system: TK-10; test: Anticancer activity against human TK10 cells after 48 hrs by sulforhodamine B assay; type: functional; settings: TK-10, 48 h; summary of the method: as §4
[50] = test system: UO-31; test: Anticancer activity against human UO31 cells after 48 hrs by sulforhodamine B assay; type: functional; settings: UO-31, 48 h; summary of the method: as §4
[51] = test system: DU-145; test: Anticancer activity against human DU145 cells after 48 hrs by sulforhodamine B assay; type: functional; settings: DU-145, 48 h; summary of the method: as §3
[52] = test system: MCF7; test: Anticancer activity against human MCF7 cells after 48 hrs by sulforhodamine B assay; type: functional; settings: MCF7, 48 h; summary of the method: as §3
[53] = test system: MDA-MB-231; test: Anticancer activity against human MDA-MB-231 cells after 48 hrs by sulforhodamine B assay; type: functional; settings: MDA-MB-231, 48 h; summary of the method: as §3
[54] = Anticancer activity against human Hs 578T cells after 48 hrs by sulforhodamine B assay; type: functional; summary of the method: as §3
[55] = test system: BT-549; test: Anticancer activity against human BT549 cells after 48 hrs by sulforhodamine B assay; type: functional; settings: BT-549, 48 h; summary of the method: as §3
[56] = test system: T47D; test: Anticancer activity against human T47D cells after 48 hrs by sulforhodamine B assay; type: functional; summary of the method: as §4
[57] = test system: MDA-MB-468; test: Anticancer activity against human MDA-MB-468 cells after 48 hrs by sulforhodamine B assay; type: functional; settings: MDA-MB-468, 48 h; summary of the method: as §3
[58] = test system: OCI-AML-3; test: as §1; type: functional, cell-based; summary of the method: as §2

N#Cc1ccc(Cn2cc(C=C3C(=O)NC(=O)NC3=O)c3ccccc32)cc1
AC50 [1]: > 20000 nM

Cc1c(C=C2C(=O)NC(=S)NC2=O)c2ccccc2n1Cc1ccc(C#N)cc1
GI50 [2]: 840 nM
GI50 [3]: 1080 nM
GI50 [4]: 1770 nM
GI50 [5]: 1820 nM
GI50 [6]: 570 nM
GI50 [7]: 560 nM
GI50 [8]: 2480 nM
GI50 [9]: 1960 nM
GI50 [10]: 1280 nM
GI50 [11]: 1790 nM
GI50 [12]: 1930 nM
GI50 [13]: 2010 nM
GI50 [14]: 1750 nM
GI50 [15]: 1730 nM
GI50 [16]: 1790 nM
GI50 [17]: 1290 nM
GI50 [18]: 1740 nM
GI50 [19]: 1760 nM
GI50 [20]: 1740 nM
GI50 [21]: 1360 nM
GI50 [22]: 1600 nM
GI50 [23]: 1880 nM
GI50 [24]: 1290 nM
GI50 [25]: 1770 nM
GI50 [26]: 2040 nM
GI50 [27]: 1610 nM
GI50 [28]: 900 nM
GI50 [29]: 2500 nM
GI50 [30]: 1610 nM
GI50 [31]: 1490 nM
GI50 [32]: 2170 nM
GI50 [33]: 2080 nM
GI50 [34]: 1840 nM
GI50 [35]: 1670 nM
GI50 [36]: 1610 nM
GI50 [37]: 1580 nM
GI50 [38]: 1590 nM
GI50 [39]: 1840 nM
GI50 [40]: 1320 nM
GI50 [41]: 3830 nM
GI50 [42]: 2980 nM
GI50 [43]: 1760 nM
GI50 [44]: 220 nM
GI50 [45]: 1700 nM
GI50 [46]: 2210 nM
GI50 [47]: 1530 nM
GI50 [48]: 1400 nM
GI50 [49]: 1370 nM
GI50 [50]: 1460 nM
GI50 [51]: 1710 nM
GI50 [52]: 1280 nM
GI50 [53]: 1640 nM
GI50 [54]: 1220 nM
GI50 [55]: 1870 nM
GI50 [56]: 2540 nM
GI50 [57]: 380 nM
AC50 [1]: 2720 nM

Cc1c(C=C2C(=O)NC(=O)NC2=O)c2ccccc2n1Cc1ccc(C#N)cc1
Activity [58]: inactive

Cc1c(C=C2C(=O)NC(=O)NC2=O)c2ccccc2n1Cc1ccccc1
Activity [58]: inactive
